Each structure is given as a SMILES string. A value given as a limit tells only on which side of the number the result lay.

22 molecules from ChEMBL document CHEMBL3779855, “In vitro screening of 2-(1H-imidazol-1-yl)-1-phenylethanol derivatives as antiprotozoal agents and docking studies on Trypanosoma cruzi CYP51” (Eur J Med Chem, 2016) can be followed below.

Series [1] has as its system Trypanosoma cruzi. In words: Antiparasitic activity against nifurtimox-sensitive amastigote stage of Trypanosoma cruzi tulahuen CL2 infected in human MRC5 cells. The class given is functional, organism-based.
A short description of series [2]: Selectivity index, ratio of IC50 for human MRC5 cells to IC50 for nifurtimox-sensitive amastigote stage of Trypanosoma cruzi tulahuen CL2 infected in human MRC5 cells. It is filed as toxicity, cell-based. As to conditions: read-out: Ratio IC50.
A further series relates to Plasmodium falciparum. In words: Antiparasitic activity against chloroquine-resistant erythrocytic stage of Plasmodium falciparum K1 infected in […] after 72 hrs by NBT staining based spectroscopic analysis. It is filed as functional, organism-based. As to conditions: K1, 72 h.
The subject of another series is MRC5. In words: Cytotoxicity against human MRC5 cells assessed as cell viability after 4 to 7 days by Alamar Blue staining based fluorometric analysis. (Resazurin is reduced to fluorescent resorufin, in cell work by metabolically active cells.)
The test system of series [3] is Trypanosoma brucei rhodesiense. In words: Antiparasitic activity against suramin-sensitive trypomastigote stage of Trypanosoma brucei rhodesiense squib-427 infected in human MRC5 cells after 4 days by Alamar blue staining based fluorimetric analysis. The class given is functional, organism-based. As to conditions: squib-427, 96 h.
Another series has as its system Leishmania infantum. The series is described as follows: Antiparasitic activity against amastigote stage of Leishmania infantum MHOM/MA-BE/67 infected in mouse peritoneal macrophages after 5 days by Giemsa staining based microscopic analysis. It is filed as functional, organism-based. As to conditions: MHOM/MA-BE/67, 120 h.
The test system of series [4] is Trypanosoma cruzi. The series is described as follows: Potency index, ratio of benznidazole IC50 to compound IC50 for nifurtimox-sensitive amastigote stage of Trypanosoma cruzi tulahuen CL2 infected in human MRC5 cells. The class given is functional.
Series [5] in a line: Metabolic stability in human liver microsomes at 50 uM after 60 mins by LC-UV-MS analysis in the presence of NADPH-generating system. The class given is ADME. As to conditions: read-out: Stability. The gist of the method: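 Test compound at 50 μM in pH 7.4 phosphate buffer with 2% DMSO, incubated at 37°C for 60 min with human liver microsomal protein and an NADPH-generating system. The reaction was then stopped, and parent drug and metabolites were measured by LC-UV-MS.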
Background: Microsomes from liver hold many membrane-bound enzymes, among them those of drug oxidation.

What is called IC50 is the concentration needed to halve the response being measured. With `O=C(Nc1ccc(N2CCN(C(=O)c3ccco3)CC2)cc1)O[C@H](Cn1ccnc1)c1ccc(F)cc1`, the IC50 was 0.13 µM in the series with Trypanosoma cruzi [1]; 5.2 µM in the series with Plasmodium falciparum; 37.5 µM with MRC5; over 64 µM in series [3]; over 64 µM in the series with Leishmania infantum. Also, the selectivity ratio in series [2] came to 288.
Turning to `O=C(Nc1ccc(N2CCN(C(=O)c3ccco3)CC2)cc1)O[C@@H](Cn1ccnc1)c1ccc(F)cc1`, the IC50 with Trypanosoma cruzi [1] is 1.72 µM; with Plasmodium falciparum, 4 µM; in the series with MRC5 it was 26.5 µM; in series [3] it was over 64 µM; in the series with Leishmania infantum, over 64 µM. Moreover, in series [2], the selectivity ratio stood at 15.4.
Take `O=C(O[C@H](Cn1ccnc1)c1ccc(Cl)cc1)N1CCN(c2ccc([N+](=O)[O-])cc2)CC1`: the IC50 in the series on Trypanosoma cruzi [1] was 1.32 µM; in the series with Plasmodium falciparum it was 1.5 µM; in the series on MRC5, 8.5 µM; in series [3] it was over 64 µM; in the series with Leishmania infantum it was 12.7 µM. The selectivity ratio in series [2] stood at 6.4.
Consider `O=C(O[C@@H](Cn1ccnc1)c1ccc(F)cc1)c1ccc(-c2ccccc2)cc1`, for which the IC50 in the series on Trypanosoma cruzi [1] is 1.8 µM; in the series on Plasmodium falciparum, 2.3 µM; in the series with MRC5, over 64 µM; in series [3], over 64 µM; with Leishmania infantum, over 64 µM. Moreover, the selectivity ratio in series [2] is over 35.6.
As for `O=C(O[C@@H](Cn1ccnc1)c1ccc(F)cc1)N1CCN(c2ccc([N+](=O)[O-])cc2)CC1`, the IC50 in the series on Trypanosoma cruzi [1] worked out at 1.23 µM; with Plasmodium falciparum it was 1.2 µM; in the series with MRC5 it was 8.7 µM; in series [3] it was 32.2 µM; in the series on Leishmania infantum, 20.3 µM. Besides, in series [2], the selectivity ratio came out at 7.
For `O=C(O[C@H](Cn1ccnc1)c1ccc(F)cc1)c1ccc(-c2ccccc2)cc1`, the IC50 came out at 0.49 µM with Trypanosoma cruzi [1]; 2 µM with Plasmodium falciparum; 8 µM in the series on MRC5; 33.7 µM in series [3]; 34.6 µM with Leishmania infantum. The selectivity ratio in series [2] amounted to 16.3.
`O=C(O[C@@H](Cn1ccnc1)c1ccc(Cl)cc1)c1ccc(-c2ccccc2)cc1`: the IC50 in the series on Trypanosoma cruzi [1] was 0.2 µM; in the series on Plasmodium falciparum it was 2 µM; with MRC5, 7.8 µM; in series [3] it was 32.4 µM; in the series with Leishmania infantum it was over 64 µM. Moreover, the selectivity ratio in series [2] stood at 39.
With `O=C(O[C@@H](Cn1ccnc1)c1ccc(Cl)cc1)N1CCN(c2ccc([N+](=O)[O-])cc2)CC1`, the IC50 with Trypanosoma cruzi [1] worked out at 1 µM; in the series with Plasmodium falciparum it was 2.2 µM; in the series on MRC5, 8.7 µM; in series [3], 32.2 µM; in the series on Leishmania infantum, 12.7 µM. For the same molecule, the selectivity ratio in series [2] stood at 8.7.
As for `O=C(O[C@H](Cn1ccnc1)c1ccc(Cl)cc1)c1ccc(-c2ccccc2)cc1`, the IC50 worked out at 0.56 µM with Trypanosoma cruzi [1]; 2.1 µM in the series on Plasmodium falciparum; 8.2 µM in the series with MRC5; 30.1 µM in series [3]; 32 µM with Leishmania infantum. Moreover, the selectivity ratio in series [2] turned out to be 14.6.
`O=C(O[C@H](Cn1ccnc1)c1ccc(F)cc1)N1CCN(c2ccc([N+](=O)[O-])cc2)CC1`: the IC50 in the series with Trypanosoma cruzi [1] was 5.44 µM; in the series with Plasmodium falciparum, 1.3 µM; with MRC5, 8.2 µM; in series [3], over 64 µM; in the series with Leishmania infantum, over 64 µM. Moreover, the selectivity ratio in series [2] stood at 1.5.
As for `O=C(OC(Cn1ccnc1)c1ccc(F)cc1)c1ccc(-c2ccccc2)cc1` (racemic), the IC50 was 0.71 µM in the series on Trypanosoma cruzi [1]; 0.6 µM in the series on Plasmodium falciparum; 7.8 µM in the series with MRC5; 32.2 µM in series [3]; 32.2 µM with Leishmania infantum. In addition, the selectivity ratio in series [2] stood at 10.9.
For the molecule `O=C(OC(Cn1ccnc1)c1ccc(Cl)cc1)c1ccc(-c2ccccc2)cc1` (racemic), the IC50 in the series on Trypanosoma cruzi [1] came out at 0.48 µM; in the series on Plasmodium falciparum it was 1.9 µM; in the series with MRC5, 7.2 µM; in series [3] it was 32.4 µM; in the series with Leishmania infantum it was 12.7 µM. In addition, the selectivity ratio in series [2] worked out at 15.
As to `O=C(OC(Cn1ccnc1)c1ccc(Cl)cc1)N1CCN(C(=O)c2ccco2)CC1` (racemic), the IC50 in the series on Trypanosoma cruzi [1] is 5.84 µM; with Plasmodium falciparum, 10.7 µM; in the series with MRC5, over 64 µM; in series [3] it was over 64 µM; with Leishmania infantum, over 64 µM. The selectivity ratio in series [2] was over 10.9.
Consider `O=C(OC(Cn1ccnc1)c1ccc(F)cc1)N1CCN(c2ccc([N+](=O)[O-])cc2)CC1` (racemic), for which the IC50 with Trypanosoma cruzi [1] came to 1.68 µM; with Plasmodium falciparum it was 2.6 µM; with MRC5, 15.5 µM; in series [3] it was 27.2 µM; in the series on Leishmania infantum it was 27.2 µM. The selectivity ratio in series [2] was 9.2.
On to `O=C(OC(Cn1ccnc1)c1ccc(Cl)cc1)N1CCN(c2ccc([N+](=O)[O-])cc2)CC1` (racemic), for which the IC50 was determined as 0.87 µM in the series with Trypanosoma cruzi [1]; 2.4 µM with Plasmodium falciparum; 8.2 µM in the series with MRC5; 8 µM in series [3]; 8 µM in the series with Leishmania infantum. The selectivity ratio in series [2] turned out to be 9.4.
Regarding `CCS(=O)(=O)N1CCN(c2ccc(NC(=O)OC(Cn3ccnc3)c3ccc(F)cc3)cc2)CC1` (racemic), the IC50 in the series on Trypanosoma cruzi [1] is 0.04 µM; with Plasmodium falciparum it was 17.2 µM; in the series on MRC5 it was over 64 µM; in series [3], over 64 µM; with Leishmania infantum, 38 µM. The selectivity ratio in series [2] was over 1600. The “Ratio IC50” value in the series with Trypanosoma cruzi [4] was 50. Besides, the remaining at 1 h, 50 µM in series [5] was determined as 99%.
In the case of `O=C(Nc1ccc(N2CCN(C(=O)c3ccco3)CC2)cc1)OC(Cn1ccnc1)c1ccc(F)cc1` (racemic), the IC50 was determined as 0.79 µM in the series with Trypanosoma cruzi [1]; 4 µM in the series on Plasmodium falciparum; 26.4 µM with MRC5; 32.9 µM in series [3]; 28.9 µM in the series with Leishmania infantum. In series [2], the selectivity ratio stood at 33.4. Besides, the remaining at 1 h, 50 µM in series [5] came to 99%.
Consider `O=C(OC(Cn1ccnc1)c1ccc(-c2ccccc2)cc1)c1ccc(-c2ccccc2)cc1` (racemic), for which the half-inhibitory concentration (IC50) in the series with Trypanosoma cruzi [1] stood at 2.72 µM; with Plasmodium falciparum, 7.7 µM; with MRC5, 8.8 µM; in series [3], 29.1 µM; in the series on Leishmania infantum it was 8 µM. Further, the selectivity ratio in series [2] amounted to 3.2.
On to `O=C(Cn1ccnc1[N+](=O)[O-])NCc1ccccc1` [BENZNIDAZOLE], for which the IC50 in the series on Trypanosoma cruzi [1] is 1.95 µM.
Molecule `CCCCCCCCCCCCCCCCOP(=O)([O-])OCC[N+](C)(C)C` [MILTEFOSINE] yielded an IC50 in the series on Leishmania infantum of 10.4 µM.
`Cc1ccc(C(=O)Nc2ccc(S(=O)(=O)O)c3cc(S(=O)(=O)O)cc(S(=O)(=O)O)c23)cc1NC(=O)c1cccc(NC(=O)Nc2cccc(C(=O)Nc3cc(C(=O)Nc4ccc(S(=O)(=O)O)c5cc(S(=O)(=O)O)cc(S(=O)(=O)O)c45)ccc3C)c2)c1` [SURAMIN]: the IC50 in series [3] was found to be 0.02 µM.
`CC/C(=C(\c1ccccc1)c1ccc(OCCN(C)C)cc1)c1ccccc1` [TAMOXIFEN]: the IC50 in the series on MRC5 came to 10.9 µM.
